A selection: hits, their analogues and other compounds. The true share with any hit is near 9.2%.
bCat KO growth: beta-catenin-lacking colon tumor cell growth suppression. actives 1.5% (n = 140,000). viability, % at 10 µM. HCT116 beta-catenin knockout viability, CellTiter-Glo, 60 h; hits give low values;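 active means viability at or under a set limit, the compound median less 4 SD, cut at about 6% in these data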;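 further: 0% = Hyamine 1622 control at 20 µM and 100% = untreated cell control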
Lmaj promast: Leishmania major promastigote growth inhibition; Leishmania major promastigotes, resazurin fluorescence viability; inhibition, % at 10 µM; AID 1063; actives 9% (n = 200,000); in the data active means inhibition above about 50%;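 further: promastigotes grown with compound for 44 hours at 28 °C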
HCT116 PTEN-null: PTEN-deleted cell growth suppression. HCT116 PTEN-null viability, CellTiter-Glo, 60 h; hits give low values. viability, % at 10 µM. actives 1.2% (n = 140,000). AID 827;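 active means viability at or below a set limit, 4 SD under the median of all tested compounds, cut at about 3.7% in these data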;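 further: PTEN knockout HCT116 line with beta catenin targeted HCT116 as companion control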
Dynein cargo inh: dynein cargo transport inhibition. 3617.4 mouse cells, GR-EGFP nuclear translocation imaging; test concentration mostly 20 µM; stimulated with dexamethasone, 1 µM; hits give low values. z-score, hits read low. actives 0.47% (n = 220,000). AID 1381;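 active means plate z-score of nuclear minus cytoplasmic receptor signal below a set negative limit, without overly bright fluorescence or cell loss, cut at about -3.5 in these data, passing the limit was not always enough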;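 further: z-score of nuclear minus cytoplasmic ring GR-EGFP intensity difference per well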
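Buffer or medium: tet-free, stripped-serum medium; reagent: dexamethasone at 1.0 µM final, 30 min; incubation: 48 h induction, 1 h compound, 30 min dex at 37 °C; measured by: formaldehyde fixation, Hoechst nuclear stain, 10x automated fluorescence imaging; read-out: nuclear-to-cytoplasmic GR-EGFP distribution per well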
Autophagy mod: modulators of autophagy; MEF GFP-LC3 puncta imaging; test concentration mostly 10 µM; calls only at 10 µM (by protocol); actives 0.98% (n = 190,000);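 active means percentage of spot-positive cells more than 3 SD above its plate mean, without a fluorescence outlier flag or 80% toxicity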;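 further: spot-positive cell cutoff set from DMSO-treated cells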
Numbers without * were called inactive.

Results for Cc1ccc(Cl)cc1N1CCN(C(c2ccc(C#N)cc2)c2nnnn2C2CCCC2)CC1 (stereo not given) ?
bCat KO growth: 71; Lmaj promast: 71*; HCT116 PTEN-null: 63; Dynein cargo inh: -0.022; Autophagy mod: inactive

How did COc1cc2cc(Oc3ccc4ccc(=O)oc4c3)c(=O)oc2cc1OC(=O)C=C(C)C do in these assays?
Dynein cargo inh: 0.99

How did CCC(C)N1CCNCC1 (stereo not given) do in these assays?
Lmaj promast: -2; Dynein cargo inh: -0.81; Autophagy mod: inactive

Results for CC(C)(C)c1[nH]nc2c1C(C1C=CCCC1)C(C#N)=C(N)O2 (stereo not given) ?
bCat KO growth: 85; Lmaj promast: 83*; HCT116 PTEN-null: 86; Dynein cargo inh: -0.13; Autophagy mod: inactive

How did CC1CN(CCCCOc2ccc(F)cc2)CC(C)O1 (stereo not given) do in these assays?
Lmaj promast: 85*; Dynein cargo inh: 0.49; Autophagy mod: inactive

What do the screens show for `CCOC(=O)c1c(NC(=S)Nc2ccccc2)sc2c1CCN(CCc1ccccc1)C2`?
bCat KO growth: 21; Lmaj promast: 79*; HCT116 PTEN-null: 19; Dynein cargo inh: -0.96; Autophagy mod: inactive

Results for COc1ccc(/C=N/Nc2nc(N3CCCC3)nc(N3CCCC3)n2)cc1 ?
bCat KO growth: 73; Lmaj promast: 63*; HCT116 PTEN-null: 86; Dynein cargo inh: 0.28; Autophagy mod: inactive

How did COc1ccc(C(=O)NCC(=O)Nc2cccc(S(=O)(=O)NCc3ccco3)c2)cc1OC do in these assays?
Lmaj promast: -3; Dynein cargo inh: 1.5; Autophagy mod: inactive

How did COc1cccc(-n2nnnc2SCC(=O)NC2CCCC2)c1 do in these assays?
bCat KO growth: 94; Lmaj promast: 34; HCT116 PTEN-null: 100; Dynein cargo inh: 0.83; Autophagy mod: inactive

How did CN(Cc1nc(-c2cccs2)no1)CC1(N2CCOCC2)CCCCC1 do in these assays?
Lmaj promast: 1; Dynein cargo inh: -0.24; Autophagy mod: inactive

What do the screens show for `NCCCCCc1nnc(SCc2ccc(Cl)c(Cl)c2)o1`?
bCat KO growth: 106; Lmaj promast: 100*; HCT116 PTEN-null: 89; Dynein cargo inh: 11; Autophagy mod: inactive

How did O=C(O)CSc1c2c(nc3cc(C(=O)NCCN4CCOCC4)ccc13)CCC2 do in these assays?
Dynein cargo inh: -0.056

How did COc1ccc(Cn2c(SCc3ccc(C)cc3)nc3cc(OC)c(OC)cc3c2=N)cc1Cl do in these assays?
bCat KO growth: 1.2*; Lmaj promast: 100*; HCT116 PTEN-null: 1.2*; Dynein cargo inh: 0.2; Autophagy mod: inactive

Results for COC(=O)c1nnn(-c2ccsc2C(=O)OC)c1C(=O)OC ?
Lmaj promast: -9; Dynein cargo inh: 0.87; Autophagy mod: inactive

How did Cc1cc(C(=O)NNc2ccc(F)cc2F)no1 do in these assays?
Dynein cargo inh: -0.53

How did CC(C)OCCCn1c(=N)c(C(N)=S)cc2c(=O)n3ccccc3nc21 do in these assays?
bCat KO growth: 58; Lmaj promast: 100*; HCT116 PTEN-null: 58; Dynein cargo inh: 1.3; Autophagy mod: inactive

Results for CCN(CC(=O)NC1CCS(=O)(=O)C1)S(=O)(=O)c1ccc2ccccc2c1 (stereo not given) ?
bCat KO growth: 105; Lmaj promast: -5; HCT116 PTEN-null: 90; Dynein cargo inh: -0.79; Autophagy mod: inactive

Results for O=C(c1ccc(Cl)cc1)c1c[nH]c(C(=O)NNc2ccccc2)c1 ?
Lmaj promast: 45; Dynein cargo inh: 1.9; Autophagy mod: inactive

What do the screens show for `CC(=O)N1CCc2cc(Br)cc(S(=O)(=O)NCCCN3CCC(C)CC3)c21`?
bCat KO growth: 91; Lmaj promast: 99*; HCT116 PTEN-null: 121; Dynein cargo inh: -0.73; Autophagy mod: inactive

How did Cc1sc(/N=C/c2c(O)ccc3ccccc23)c(C#N)c1C do in these assays?
bCat KO growth: 83; Lmaj promast: 4; HCT116 PTEN-null: 98; Dynein cargo inh: 0.23; Autophagy mod: active

What do the screens show for `Cc1ccc(NC(=O)N(CCCN2CCOCC2)Cc2cccnc2)cc1C`?
bCat KO growth: 97; Lmaj promast: 65*; HCT116 PTEN-null: 101; Dynein cargo inh: 0.83; Autophagy mod: inactive

What do the screens show for `COc1ccc(C2=C(Nc3ccc(C)cc3)c3ccccc3C2=O)cc1`?
bCat KO growth: 94; Lmaj promast: 64*; HCT116 PTEN-null: 87; Dynein cargo inh: 1.1; Autophagy mod: inactive

What do the screens show for `CCOC(=O)C1CCN(C(=O)/C=C/c2cccs2)CC1`?
Lmaj promast: -2; Dynein cargo inh: 0.9; Autophagy mod: inactive

What do the screens show for `CN([C@@H](Cc1ccc(OS(=O)(=O)c2cccc3cnccc23)cc1)C(=O)N1CCN(c2ccccc2)CC1)S(=O)(=O)c1cccc2cnccc12`?
bCat KO growth: 64; Lmaj promast: 98*; HCT116 PTEN-null: 63; Dynein cargo inh: -0.47; Autophagy mod: inactive

How did O=C(Oc1ccc(/C=N/Nc2nc(N3CCCCC3)nc(N3CCCCC3)n2)cc1)c1ccco1 do in these assays?
Lmaj promast: 48; Dynein cargo inh: -0.39; Autophagy mod: inactive

Results for OCC1(CCOc2ccccc2)CCN(C2Cc3ccccc3C2)CC1 ?
Lmaj promast: 88*; Dynein cargo inh: -1.2; Autophagy mod: inactive

Results for CCOc1ccc(OCCOCCOc2c(Cl)cccc2Cl)cc1 ?
Lmaj promast: 60*; Dynein cargo inh: -0.091; Autophagy mod: inactive

Results for O=C(NCc1ccco1)C1CCCN1C(=O)Nc1cccc(Cl)c1 (stereo not given) ?
Lmaj promast: 5; Dynein cargo inh: -1.2; Autophagy mod: inactive

How did Clc1ccc(Cn2c(CN3CCCC3)nc3ccccc32)cc1 do in these assays?
bCat KO growth: 77; Lmaj promast: 100*; HCT116 PTEN-null: 71; Dynein cargo inh: 1.3; Autophagy mod: inactive

What do the screens show for `S=c1[nH]nc(C(c2ccccc2)C2CCCCC2)o1` (stereo not given)?
Dynein cargo inh: -0.17

Results for COc1cccc(NC(=O)N(CCCN2CCOCC2)C(C)c2cc3ccccc3o2)c1 (stereo not given) ?
bCat KO growth: 69; Lmaj promast: 99*; HCT116 PTEN-null: 65; Dynein cargo inh: 0.66; Autophagy mod: inactive

Results for Cc1ccc2nc(-c3ccncc3)c(Nc3ccccc3)n2c1 ?
bCat KO growth: 80; Lmaj promast: 97*; HCT116 PTEN-null: 73; Dynein cargo inh: -0.57; Autophagy mod: inactive

Results for CC(C)n1cc(/C=C2\NC(=O)N(c3cccc(Cl)c3)C2=O)c2ccccc21 ?
bCat KO growth: 30; Lmaj promast: 12; HCT116 PTEN-null: 26; Dynein cargo inh: -0.64; Autophagy mod: active

How did COc1ccc(CNc2ccc3c(c2)ncn3-c2ccccc2OC)cc1 do in these assays?
bCat KO growth: 66; Lmaj promast: 100*; HCT116 PTEN-null: 56; Dynein cargo inh: -0.84; Autophagy mod: inactive

Results for Cc1sc2ncnc(Sc3nnnn3-c3ccc(Cl)cc3)c2c1C ?
bCat KO growth: 4.9*; Lmaj promast: 1; HCT116 PTEN-null: 5; Dynein cargo inh: -2.6; Autophagy mod: inactive

How did CCOC(=O)C1=C(O)/C(=C/c2ccc(OCC(=O)O)c(OCC)c2)SC1=Nc1ccc(OC)cc1 do in these assays?
bCat KO growth: 101; Lmaj promast: 62*; HCT116 PTEN-null: 109; Dynein cargo inh: -0.31; Autophagy mod: inactive
